According to ChEMBL document CHEMBL1124917 (1990):

How the values were obtained:
Format in all cases: functional, Mus musculus
[1] = Average weight change of mice was determined on day 6 after intraperitoneal injection on day 1 at a dose of 256 mg/kg following intraperitoneal implant of P388 leukemia cells in CDF1 mice
Outline: (§1)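 Female CDF₁ mice (16–20 g), six per dose, implanted ip with 10⁶ P388 cells kept as ascites in DBA/2 mice. Single ip dose of freshly prepared aqueous solution 1 day post-implant. Body weight change averaged per dose group, read on day 6, in grams.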

P388 [2] = experiment: Antitumor activity was determined after intraperitoneal injection on day 1 at a dose of 256 mg/kg following intraperitoneal implant of P388 leukemia cells in CDF1 mice
Outline: (§2)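 P388 leukemia carried as ascites in DBA/2 mice; 10⁶ cells implanted ip into female CDF₁ mice (16–20 g), six per dose, 10 as untreated leukemia controls. Single ip dose of freshly prepared aqueous solution 1 day after implant. Daily observation for 30 days; activity taken as median survival time, treated vs untreated groups (% T/C).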

P388 [3] = experiment: Average weight change of mice was determined on day 6 after intraperitoneal injection on day 1 at a dose of 200 mg/kg following intraperitoneal implant of P388 leukemia cells in CDF1 mice; outline: as §1
P388 [4] = experiment: Average weight change of mice was determined on day 6 after intraperitoneal injection on day 1 at a dose of 100 mg/kg following intraperitoneal implant of P388 leukemia cells in CDF1 mice; outline: as §1
P388 [5] = experiment: Antitumor activity was determined after intraperitoneal injection on day 1 at a dose of 100 mg/kg following intraperitoneal implant of P388 leukemia cells in CDF1 mice; outline: as §2
P388 [6] = experiment: Antitumor activity was determined after intraperitoneal injection on day 1 at a dose of 200 mg/kg following intraperitoneal implant of P388 leukemia cells in CDF1 mice; outline: as §2
P388 [7] = experiment: Average weight change of mice was determined on day 6 after intraperitoneal injection on day 1 at a dose of 64 mg/kg following intraperitoneal implant of P388 leukemia cells in CDF1 mice; outline: as §1
P388 [8] = experiment: Antitumor activity was determined after intraperitoneal injection on day 1 at a dose of 64 mg/kg following intraperitoneal implant of P388 leukemia cells in CDF1 mice; outline: as §2
P388 [9] = experiment: Antitumor activity was determined after intraperitoneal injection on day 1 at a dose of 128 mg/kg following intraperitoneal implant of P388 leukemia cells in CDF1 mice; outline: as §2
P388 [10] = experiment: Average weight change of mice was determined on day 6 after intraperitoneal injection on day 1 at a dose of 128 mg/kg following intraperitoneal implant of P388 leukemia cells in CDF1 mice; outline: as §1
P388 [11] = experiment: Average weight change of mice was determined on day 6 after intraperitoneal injection on day 1 at a dose of 400 mg/kg following intraperitoneal implant of P388 leukemia cells in CDF1 mice; outline: as §1
P388 [12] = experiment: Average weight change of mice was determined on day 6 after intraperitoneal injection on day 1 at a dose of 50 mg/kg following intraperitoneal implant of P388 leukemia cells in CDF1 mice; outline: as §1
P388 [13] = experiment: Antitumor activity was determined after intraperitoneal injection on day 1 at a dose of 50 mg/kg following intraperitoneal implant of P388 leukemia cells in CDF1 mice; outline: as §2
P388 [14] = experiment: Antitumor activity was determined after intraperitoneal injection on day 1 at a dose of 400 mg/kg following intraperitoneal implant of P388 leukemia cells in CDF1 mice; outline: as §2
P388 [15] = experiment: Average weight change of mice was determined on day 6 after intraperitoneal injection on day 1 at a dose of 32 mg/kg following intraperitoneal implant of P388 leukemia cells in CDF1 mice; outline: as §1
P388 [16] = experiment: Antitumor activity which was determined after intraperitoneal injection on day 1 at a dose of 32 mg/kg following intraperitoneal implant of P388 leukemia cells in CDF1 mice; outline: as §2

SMILES | AWC [1] [g] | T/C (P388 [2]) [%] | AWC (P388 [3]) [g] | AWC (P388 [4]) [g] | T/C (P388 [5]) [%] | T/C (P388 [6]) [%] | AWC (P388 [7]) [g] | T/C (P388 [8]) [%] | T/C (P388 [9]) [%] | AWC (P388 [10]) [g] | other results
CC(=O)OC[C@H]1O[C@@H](n2cc(C)c(=O)[nH]c2=O)C[C@@H]1OC(=O)NP(=O)(N1CC1(C)C)N1CC1(C)C (stereo not given in full) | -0.5 | 125 | – | – | – | – | – | – | – | – | –
CCOP(=O)(N1CC1(C)C)N1CC1(C)C (stereo not given) | – | – | -5.2 | -2.6 | 289 | 433 | – | – | – | – | –
CC1(C)CN1P(=O)(Nc1ccccc1)N1CC1(C)C (stereo not given) [PHOSPHINIC ANILIDE DERIVATE] | -0.8 | 169 | – | – | – | – | -1.3 | 144 | 138 | -0.7 | –
CCOC(=O)NP(=O)(N1CC1(C)C)N1CC1(C)C (stereo not given) [METUREDEPA] | – | – | -0.2 | -0.4 | 181 | 231 | – | – | – | – | AWC (P388 [11]): -1.3 g; AWC (P388 [12]): -0.7 g; T/C (P388 [13]): 163%; T/C (P388 [14]): 244%
CC(=O)O[C@H]1C[C@H](n2cc(C)c(=O)[nH]c2=O)O[C@@H]1COC(=O)NP(=O)(N1CC1(C)C)N1CC1(C)C (stereo not given in full) | -1.3 | 113 | – | – | – | – | – | – | – | – | –
Cc1cn(C2CC(O)C(CNP(=O)(N3CC3(C)C)N3CC3(C)C)O2)c(=O)[nH]c1=O (stereo not given) | -0.7 | 156 | – | – | – | – | -0.4 | 150 | 150 | -0.8 | AWC (P388 [15]): -0.7 g; T/C (P388 [16]): 131%
